Screens deposited in PubChem BioAssay by several laboratories.
NS3 helicase inh – HCV NS3 helicase inhibition. 290,000 compounds, 0.56% hits. AID 1800. inhibition, % at 10.9 µM. NS3 helicase DNA unwinding, Cy5 molecular beacon fluorescence;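 active = inhibition above the mean of all tested compounds plus 3 SD, set per campaign, cut at about 35% in these data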;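 also: 0% = DMSO wells and 100% = thioflavine S control wells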
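Material: hepatitis C virus NS3 helicase domain fragment enzyme; measured by: Cy5 fluorescence, 0 and 60 min reads; control set: DMSO and thioflavine S; incubation: 60 min unwinding reaction at 25 °C after ATP addition; read-out basis: % inhibition from 60/0 min fluorescence ratio, DMSO 0%, thioflavine S 100%; repeats: singlicate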
PABP polyA inh – PABP-poly(A) binding inhibition | P11940 | PABP-poly(A) RNA binding, fluorescence polarization | inhibition, % at 35 µM | 290,000 compounds, 1% hits | AID 2014;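 also: calls also rest on retests at 20 µM and on dose response follow-up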
Target sequence (P11940 whole entry, looked up): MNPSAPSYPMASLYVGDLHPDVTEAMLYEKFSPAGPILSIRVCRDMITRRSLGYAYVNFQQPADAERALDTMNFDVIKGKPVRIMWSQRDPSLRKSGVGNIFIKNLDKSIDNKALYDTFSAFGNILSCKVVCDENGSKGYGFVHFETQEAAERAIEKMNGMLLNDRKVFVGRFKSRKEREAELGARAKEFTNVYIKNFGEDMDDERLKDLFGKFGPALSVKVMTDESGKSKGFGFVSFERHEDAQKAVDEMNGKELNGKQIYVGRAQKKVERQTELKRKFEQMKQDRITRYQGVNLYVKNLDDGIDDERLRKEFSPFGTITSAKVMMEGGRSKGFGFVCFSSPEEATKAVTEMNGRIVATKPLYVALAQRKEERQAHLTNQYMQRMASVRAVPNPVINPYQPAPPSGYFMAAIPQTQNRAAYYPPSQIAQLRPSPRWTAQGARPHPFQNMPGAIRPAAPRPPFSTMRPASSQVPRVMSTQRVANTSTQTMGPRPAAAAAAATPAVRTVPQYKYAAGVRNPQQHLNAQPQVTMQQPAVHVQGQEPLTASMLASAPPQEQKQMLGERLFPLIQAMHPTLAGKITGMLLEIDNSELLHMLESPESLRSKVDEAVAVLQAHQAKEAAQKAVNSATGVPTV
eIF4H FP inh – inhibitors of RNA binding by human eIF4H. Q15056. AID 2012. eIF4H fluorescence polarization binding assay. inhibition, % at 35 µM. 290,000 compounds, 0.94% hits;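 also: calls also rest on retests at 20 µM and on dose response follow-up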
DNA FID counter-1 – fluorescent intercalator displacement, NS3 helicase counter-screen; DNA fluorescent intercalator displacement, fluorescence; inhibition, % at 7.9 µM; 290,000 compounds, 0.17% hits; AID 1845; in the data active = inhibition above about 37%;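 also: 0% = vehicle and 100% = reference compound; higher means more ethidium bromide displaced from hairpin DNA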
core dimer inh – blocks dimerization of HCV core protein. AID 1899. inhibition, % at 5 µM. TR-FRET GST/Flag-core106 dimerization, 1536-well. 300,000 compounds, 0.33% hits;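 active = inhibition above the mean of all tested compounds plus 3 SD, set per screening campaign, cut at about 45% in these data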
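System: GST-tagged and Flag-tagged HCV core protein residues 1-106 / Input: core106 proteins, GST 13.5 nM and Flag 17 nM / Buffer or medium: KF-containing HEPES buffer, pH 7.45, DTT, CHAPS, BSA / Probe or stimulus: Eu-anti-GST and XL665-anti-Flag labelled anti-tag antibodies / Schedule: 4 h, 22.5 °C incubation / Technique: TR-FRET 671 and 617 nm emission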
MLLE-PAM2 inh – blocks PAM2 peptide binding to the PABP1 MLLE domain. 360,000 compounds, 0.36% hits. inhibition, % at 20 µM. P11940. GST-MLLE / FITC-PAM2 fluorescence polarization; in the data active = inhibition above about 35%, passing the limit was not always enough;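 also: plate controls were DMSO wells with GST-MLLE for no effect and wells lacking GST-MLLE protein for full effect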
NS3 helicase cf – HCV NS3 helicase inhibition, confirmation assay | NS3 helicase DNA unwinding, Cy5 molecular beacon fluorescence | 1,600 compounds, 31% hits | AID 1943 | inhibition, % at 10.9 µM | shares compounds with NS3 helicase inh;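 active = inhibition above the mean of all tested compounds plus 3 SD, cutoff set per campaign, cut at about 36% in these data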
DNA FID counter-2 – displaces DNA intercalator in HCV helicase counter-screen; inhibition, % at 7.9 µM; AID 1945; shares compounds with NS3 helicase inh; 1,600 compounds, 4% hits; DNA fluorescent intercalator displacement, fluorescence; in the data active = inhibition above about 37%;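 also: 0% = vehicle and 100% = reference compound; higher means more displacement of ethidium bromide from the DNA hairpin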
* marks the source's active call; other numbers are inactive results; i = inactive; ? = inconclusive; nt = no result given. Sampled rows, rich in hits. Any-hit rate of the full collection: about 2%. Unless noted, no rule for the calls is given here.

SMILES	NS3 helicase inh	PABP polyA inh	eIF4H FP inh	DNA FID counter-1	core dimer inh	MLLE-PAM2 inh	NS3 helicase cf	DNA FID counter-2
COc1cccc(C(C)(O)c2nc(/C=C/c3ccccc3)cs2)c1 (stereo unspecified)	nt	nt	nt	nt	nt	-10	nt	nt
Cc1ccc(NC(=O)CCn2c(=S)oc3ccccc32)cc1F	-9	-20	-5	-2	2	7	nt	nt
O=C(O)c1ccc(Nc2cc(Cl)c3nonc3c2[N+](=O)[O-])cc1	18	0	1	8	1	39*	nt	nt
CC(=O)NN1C(=O)/C(=C\c2ccc(O)cc2)SC1=S	-6	?	?	4	-17	-109	nt	nt
Cc1cc(N2CCOCC2)nc2ccc(NC(=S)NCCN(C)C)cc12	11	2	-6	52*	-18	5	nt	nt
Cc1ccc(-n2c(SCC(=O)O)nc3sc4c(c3c2=O)C(C)CCC4)cc1 (stereo unspecified)	55*	-4	-7	-16	-9	-5	66*	-15
O=C(N/N=C/c1cc(Cl)cc([N+](=O)[O-])c1O)c1ccc2c(c1)OCO2	52*	-4	22	-4	-32	-10	-8	7
Cc1cc(C(=O)N/N=C/c2ccc(O)c(O)c2O)c(C)n1-c1ccccc1	46*	3	76	-24	nt	3	-14	5
CCN(CC)CC(=O)Nc1cccc2c1C(=O)c1ccccc1C2=O	13	20	0	17	8	-6	nt	nt
COc1cc2c(cc1OC)CN(CC(=O)Nc1ccc(F)cc1)C(C(=O)O)C2 (stereo unspecified)	-3	6	5	-3	-4	-12	nt	nt
N/C(CC(=O)Nc1cc(C(F)(F)F)ccc1Cl)=N\O	19	1	3	-6	-12	0	-4	8
O=C1c2ccccc2C(O)(c2ccccc2)N1c1ccc([N+](=O)[O-])cc1Cl (stereo unspecified)	nt	nt	nt	nt	nt	-2	nt	nt
CCS(=O)(=O)C1=NN2C(=N)/C(=C\c3ccc(SCc4ccco4)o3)C(=O)N=C2S1	37*	-2	?	-4	nt	-120	65*	22
O=C(c1ccc(-n2cncn2)c2ccoc12)N1CCOCC1	nt	nt	nt	nt	nt	13	nt	nt
CCOC(=O)c1cnc2c(ccc3ccccc32)c1NCCN(C)C	36*	6	-2	46*	3	-9	7	75*
Cc1cc(=O)oc2c(CN3CCCCC3)c(O)c(Cl)cc12	24	3	-1	-11	1	0	nt	nt
Cc1ccc(NC(=O)CN2C(=O)S/C(=C\c3ccc(OCC(=O)O)c(Br)c3)C2=O)cc1	19	10	26	17	21	29	nt	nt
CCCCC(=O)NC(=S)Nc1cc(C(=O)O)ccc1Cl	55*	8	-4	-12	-4	20	-17	1
CC(C)CN1CCNC(=O)C1CC(=O)NCCc1ccc(C(F)(F)F)cc1 (stereo unspecified)	-1	-10	1	-10	-1	-6	nt	nt
O=C1/C(=C\c2ccco2)SC(=S)N1C1CCS(=O)(=O)C1 (stereo unspecified)	38*	73*	94*	-9	2	18	-10	-2
Cc1ccccc1NC1c2ccccc2C(=O)N1Cc1ccco1 (stereo unspecified)	41*	1	12	-26	4	4	-1	-4
COc1ccccc1Cc1c(-c2ccco2)nc2ccc(C)cn12	nt	nt	nt	nt	nt	8	nt	nt
Cc1ccc(-c2ccc(C3C(C#N)=C(N)Oc4n[nH]c(C)c43)o2)cc1 (stereo unspecified)	40*	76*	54*	-14	-1	-16	-25	8
O=C1Cc2ccccc2C(=O)N1c1cccc(Cl)c1	37*	12	-10	-21	-5	23	-19	19
NC(=S)N/N=C/c1c(O)ccc2ccccc12	57*	-1	4	4	-11	47*	7	-1
SMILES	NS3 helicase inh	PABP polyA inh	eIF4H FP inh	DNA FID counter-1	core dimer inh	MLLE-PAM2 inh	NS3 helicase cf	DNA FID counter-2
O=C(O)CCc1ccc(-c2cccs2)n1Cc1ccco1	41*	35	33	-28	2	14	-11	-7
N#Cc1c(-c2cccs2)nc(SCc2ccc(Cl)cc2)[nH]c1=O	48*	26	29	6	nt	3	60*	35
Nc1sc2c(c1C(=O)NC1CC1)CCCC2	nt	nt	nt	nt	nt	9	nt	nt
O=C(Oc1ccc(NC(=O)c2cc3c(cc2Br)OCO3)cc1)c1ccccc1	25	-1	-1	-17	2	1	-10	-6
COc1ccc(/C=C2/SC(=S)N(Cc3ccccc3)C2=O)cc1O	-4	7	2	28	nt	-10	nt	nt
O=S(=O)(Cc1ccco1)Cc1nc(-c2ccc(Cl)cc2)cs1	43*	0	4	-19	0	3	-14	-8
COc1ccc(C(=O)C[n+]2cc(-c3ccc(OC)cc3)n3c2CCCC3)cc1	-56	2	13	10	2	9	nt	nt
O[C@@H]1CN(Cc2cccs2)[C@@H](c2ccccc2)C[C@H]1n1cc(C2CC2)nn1	nt	nt	nt	nt	nt	-12	nt	nt
CC(=O)Nc1cccc(-c2ccnc3c2CC(C)(C(=O)NCc2ccc(N(C)C)cc2)O3)c1 (stereo unspecified)	nt	nt	nt	nt	nt	10	nt	nt
Cc1ccc(C(=O)N2CCC(N3CCC(C(=O)N4CCOCC4)CC3)CC2)cc1	nt	nt	nt	nt	nt	-2	nt	nt
Cc1cc(-n2c(=O)c(C#N)cc3c(=O)n4ccccc4nc32)no1	5	120*	104*	-5	20	12	nt	nt
COC(=O)C1=C(C(=O)OC)SC(=C2C(=S)C(C)(C)N(C(=O)C(C)C)c3ccccc32)S1	2	8	-9	2	4	32	nt	nt
